How the values were obtained:
[1] = test system: Blood; assay: Biodistribution in ICR mouse blood at 1 uCi, iv after 120 mins postinjection; assay type: ADME, organism-based; settings: in vivo, 2 h
How it was run: (§1)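 Female ICR mice (18–22 g, n = 5) received HPLC-purified radiotracer by tail vein (0.1 mL). They were killed by cervical fracture at the stated times. Blood and organs were removed, weighed and gamma-counted. Uptake expressed as percent injected dose per gram of tissue (%ID/g), given as mean with SD.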

[2] = test system: Mus musculus; assay: Biodistribution in ICR mouse small intestine at 1 uCi, iv after 30 mins postinjection; assay type: ADME, organism-based; settings: in vivo, 0.5 h; how it was run: as §1
[3] = 1-Octanol-sodium phosphate buffer distribution coefficient, log D of the compound at pH 7.4; assay type: physicochemical
How it was run: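 Shake-flask partition of HPLC-purified radiotracer between 1-octanol and 0.05 mol/L sodium phosphate buffer pH 7.4, phases mutually pre-saturated (3 mL each). […] Octanol layer re-distributed until values were consistent. Triplicate, repeated three times.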

[4] = test system: Thyroid gland; assay: Biodistribution in ICR mouse thyroid at 1 uCi, iv after 120 mins postinjection; assay type: ADME, organism-based; settings: in vivo, 2 h
How it was run: (§2)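 Female ICR mice (18–22 g, n = 5) received HPLC-purified radioiodinated tracer by tail vein (0.1 mL, 1 µCi). They were killed by cervical fracture at 15, 30, 60, 120 or 240 min post-injection. Blood and organs were removed, weighed and gamma-counted. Uptake is expressed as %ID/g, mean ± SD, n = 4–5.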

[5] = test system: Spleen; assay: Biodistribution in ICR mouse spleen at 1 uCi, iv after 120 mins postinjection; assay type: ADME, organism-based; settings: in vivo, 2 h; how it was run: as §1
[6] = test system: Brain; assay: Biodistribution in ICR mouse brain at 1 uCi, iv after 15 mins postinjection; assay type: ADME, organism-based; settings: in vivo, 0.25 h; how it was run: as §1
[7] = test system: Stomach; assay: Biodistribution in ICR mouse stomach at 1 uCi, iv measured per organ after 60 mins postinjection; assay type: ADME, organism-based; settings: in vivo, 1 h; how it was run: as §2
[8] = test system: Blood; assay: Biodistribution in ICR mouse blood at 1 uCi, iv after 60 mins postinjection; assay type: ADME, organism-based; settings: in vivo, 1 h; how it was run: as §1
[9] = test system: Mus musculus; assay: Biodistribution in ICR mouse small intestine at 1 uCi, iv after 15 mins postinjection; assay type: ADME, organism-based; settings: in vivo, 0.25 h; how it was run: as §1
[10] = test system: Kidney; assay: Biodistribution in ICR mouse kidney at 1 uCi, iv after 60 mins postinjection; assay type: ADME, organism-based; settings: in vivo, 1 h; how it was run: as §1
[11] = test system: Liver; assay: Biodistribution in ICR mouse liver at 1 uCi, iv after 240 mins postinjection; assay type: ADME, organism-based; settings: in vivo, 4 h; how it was run: as §1
[12] = test system: Heart; assay: Biodistribution in ICR mouse heart at 1 uCi, iv after 15 mins postinjection; assay type: ADME, organism-based; settings: in vivo, 0.25 h; how it was run: as §1
[13] = test system: Brain; assay: Biodistribution in ICR mouse brain at 1 uCi, iv after 30 mins postinjection; assay type: ADME, organism-based; settings: in vivo, 0.5 h; how it was run: as §1
[14] = test system: Kidney; assay: Biodistribution in ICR mouse kidney at 1 uCi, iv after 30 mins postinjection; assay type: ADME, organism-based; settings: in vivo, 0.5 h; how it was run: as §1
[15] = test system: Spleen; assay: Biodistribution in ICR mouse spleen at 1 uCi, iv after 15 mins postinjection; assay type: ADME, organism-based; settings: in vivo, 0.25 h; how it was run: as §1
[16] = test system: Mus musculus; assay: Biodistribution in ICR mouse small intestine at 1 uCi, iv after 240 mins postinjection; assay type: ADME, organism-based; settings: in vivo, 4 h; how it was run: as §1
[17] = test system: Kidney; assay: Biodistribution in ICR mouse kidney at 1 uCi, iv after 240 mins postinjection; assay type: ADME, organism-based; settings: in vivo, 4 h; how it was run: as §1
[18] = test system: Kidney; assay: Biodistribution in ICR mouse kidney at 1 uCi, iv after 120 mins postinjection; assay type: ADME, organism-based; settings: in vivo, 2 h; how it was run: as §1
[19] = test system: Liver; assay: Biodistribution in ICR mouse liver at 1 uCi, iv after 120 mins postinjection; assay type: ADME, organism-based; settings: in vivo, 2 h; how it was run: as §1
[20] = test system: Kidney; assay: Biodistribution in ICR mouse kidney at 1 uCi, iv after 15 mins postinjection; assay type: ADME, organism-based; settings: in vivo, 0.25 h; how it was run: as §1
[21] = test system: Muscle tissue; assay: Biodistribution in ICR mouse muscle at 1 uCi, iv after 30 mins postinjection; assay type: ADME, organism-based; settings: in vivo, 0.5 h; how it was run: as §1
[22] = test system: Heart; assay: Biodistribution in ICR mouse heart at 1 uCi, iv after 240 mins postinjection; assay type: ADME, organism-based; settings: in vivo, 4 h; how it was run: as §1
[23] = test system: Brain; assay: Biodistribution in ICR mouse brain at 1 uCi, iv after 60 mins postinjection; assay type: ADME, organism-based; settings: in vivo, 1 h; how it was run: as §1
[24] = test system: Spleen; assay: Biodistribution in ICR mouse spleen at 1 uCi, iv after 60 mins postinjection; assay type: ADME, organism-based; settings: in vivo, 1 h; how it was run: as §1
[25] = test system: Liver; assay: Biodistribution in ICR mouse liver at 1 uCi, iv after 15 mins postinjection; assay type: ADME, organism-based; settings: in vivo, 0.25 h; how it was run: as §1
[26] = test system: Thyroid gland; assay: Biodistribution in ICR mouse thyroid at 1 uCi, iv after 240 mins postinjection; assay type: ADME, organism-based; settings: in vivo, 4 h; how it was run: as §2
[27] = test system: Muscle tissue; assay: Biodistribution in ICR mouse muscle at 1 uCi, iv after 240 mins postinjection; assay type: ADME, organism-based; settings: in vivo, 4 h; how it was run: as §1
[28] = test system: Heart; assay: Biodistribution in ICR mouse heart at 1 uCi, iv after 120 mins postinjection; assay type: ADME, organism-based; settings: in vivo, 2 h; how it was run: as §1

In the case of `[125I]c1ccc(CN2CCN(Cc3ccc4c(c3)OCO4)CC2)cc1`, the Drug uptake [1] is reported as 0.77 % ID/g, the Drug uptake [2] is reported as 10.21 % ID/g and the logD [3] is reported as 2.98. For the same molecule, the Drug uptake [4] was 1.4 % ID/g, the Drug uptake [5] was 4.79 % ID/g and the Drug uptake [6] was 5.03 % ID/g. The Drug uptake [7] was 1.78 %ID, the Drug uptake [8] was 0.81 % ID/g and the Drug uptake [9] was 5.77 % ID/g. It also gave a Drug uptake [10] of 8.73 % ID/g, a Drug uptake [11] of 3.95 % ID/g and a Drug uptake [12] of 3.98 % ID/g. For the same molecule, the Drug uptake [13] was 4.96 % ID/g, the Drug uptake [14] was 9.65 % ID/g and the Drug uptake [15] was 6.68 % ID/g. For the same molecule, the Drug uptake [16] was 10.95 % ID/g, the Drug uptake [17] was 6.89 % ID/g and the Drug uptake [18] was 7.82 % ID/g. The Drug uptake [19] was 5.08 % ID/g, the Drug uptake [20] was 12.72 % ID/g and the Drug uptake [21] was 1.78 % ID/g. The Drug uptake [22] was 0.75 % ID/g, the Drug uptake [23] was 4.63 % ID/g and the Drug uptake [24] was 5.7 % ID/g. The Drug uptake [25] was 9 % ID/g, the Drug uptake [26] was 1.22 % ID/g and the Drug uptake [27] was 0.72 % ID/g. The Drug uptake [28] was 1.24 % ID/g.

Reference: ChEMBL document CHEMBL1772977, “Synthesis and biological evaluation of novel 4-benzylpiperazine ligands for sigma-1 receptor imaging” (Bioorg Med Chem, 2011)
